Measurements collected from several papers.
Each line is one published result; the experiments were not run side by side. Values after ≈ are worked out from the molar mass of the structure shown.

SMILES | target or system | assay | test system | conditions | endpoint | result
CC(C)C(=O)OCc1cc2[nH]c(=S)n(Cc3cncc(C(N)=S)c3)c(=O)c2cc1Cl | Mycobacterium tuberculosis | microbial growth | H37RV |  | MIC90 | 18 µM (≈ 8.33 µg/mL)
Nc1c(C(=O)NCc2ccccc2)sc2nc(-c3ccccc3)ccc12 | HepG2 | cell growth or viability |  | 72 h | IC50 | > 100 µM
O=c1c2cc(Cl)ccc2[nH]c(=S)n1Cc1ccc(-c2nnn[nH]2)nc1 | Mycobacterium tuberculosis | microbial growth | H37RV |  | MIC90 | 87.4 µM (≈ 32.5 µg/mL)
N=C(CC(O)c1cc2c(F)cc(F)cc2c2cc(C(F)(F)F)ccc12)NCc1ccc(F)cc1 (stereo not drawn) | HepG2 | cell growth or viability, neutral red |  | 24 h | IC50 | 7.2 µM
CN(C)CCC(c1cccnc1)n1c(=S)[nH]c2ccc(Cl)cc2c1=O (stereo not drawn) | Mycobacterium tuberculosis | microbial growth | H37RV |  | MIC90 | > 100 µM
CCc1ccc(CCNc2cc(-c3ccccn3)nc3nnc(C4CC4)n23)cc1 | Mycobacterium tuberculosis | microbial growth | H37RV |  | MIC | 50 µM (≈ 19.2 µg/mL)
COc1ccc(-c2cc(C(F)(F)F)c3c(N)c(C(=O)NC4COC4)sc3n2)cc1 | HepG2 | cell growth or viability |  | 72 h | IC50 | > 100 µM
O=C(Nc1ccc(Cl)cc1)Nc1cccc(-c2cn(Cc3ccc(Br)cc3)nn2)c1 | Huh-7 | cell growth or viability, CCK-8 |  | 50 µM, 72 h | viability | 13.1%
COc1ccc(CCNc2cc(-c3ccccn3)nc3cc(Br)nn23)cc1 | Mycobacterium tuberculosis | microbial growth | H37RV |  | MIC | 23 µM (≈ 9.76 µg/mL)
N#Cc1ccc(NC(=N)CC(O)c2cc3c(F)cc(F)cc3c3cc(C(F)(F)F)ccc23)cc1 (stereo not drawn) | HepG2 | cell growth or viability, neutral red |  | 24 h | IC50 | > 25 µM
COC1CN(C(=O)c2sc3ncccc3c2N)C1 | Mycobacterium tuberculosis | microbial growth | H37RV |  | IC50 | > 100 µM
O=c1c2cc(Cl)c(CO)cc2[nH]c(=S)n1Cc1cncnc1 | Mycobacterium tuberculosis | microbial growth | H37RV |  | MIC90 | 3.23 µM (≈ 1.08 µg/mL)
COc1ccc(-c2cc(C(F)(F)F)c3c(N)c(C(=O)Nc4c(C)cccc4C)sc3n2)cc1 | HepG2 | cell growth or viability |  | 72 h | IC50 | > 100 µM
c1ccc(CCOc2cc(-c3ccccn3)nc3nncn23)cc1 | Mycobacterium tuberculosis | microbial growth | H37RV |  | MIC | > 100 µM
COCCNC(=O)c1sc2nc(-c3ccc(OC)cc3)cc(C(F)(F)F)c2c1N | HepG2 | cell growth or viability |  | 72 h | IC50 | > 100 µM
NC(=S)c1cncc(Cn2c(=S)[nH]c3ccc(Cl)cc3c2=O)c1 | Mycobacterium tuberculosis | microbial growth | H37RV |  | MIC90 | > 100 µM
N=C(CC(O)c1cc2c(F)cc(F)cc2c2cc(C(F)(F)F)ccc12)NC1CC(F)(F)C1 (stereo not drawn) | HepG2 | cell growth or viability, neutral red |  | 24 h | IC50 | 7.2 µM
CC(CNc1cc(-c2ccccn2)nc2nncn12)c1ccccc1 (stereo not drawn) | Mycobacterium tuberculosis | microbial growth | H37RV |  | IC90 | 35 µM
COc1ccc(-c2cc(C(F)(F)F)c3c(N)c(C(=O)N4CCCCC4)sc3n2)cc1 | HepG2 | cell growth or viability |  | 72 h | IC50 | > 100 µM
O=c1c2ccccc2[se]n1-c1ccccc1 | Trypanosoma cruzi | parasite growth | Vero | 72 h, intracellular, amastigote | EC50 | 3.72 µM
CC(C)C(=O)OCc1cc2[nH]c(=S)n(Cc3cncc(C#N)c3)c(=O)c2cc1Cl | Mycobacterium tuberculosis | microbial growth | H37RV |  | MIC90 | 5.52 µM (≈ 2.37 µg/mL)
CCC(NC(=O)c1sc2nc(-c3ccc(OC)cc3)cc(C(F)(F)F)c2c1N)c1ccccc1 (stereo not drawn) | HepG2 | cell growth or viability |  | 72 h | IC50 | > 100 µM
N#Cc1ccc(Cn2c(=S)[nH]c3ccc(Cl)cc3c2=O)cn1 | Mycobacterium tuberculosis | microbial growth | H37RV |  | MIC90 | > 100 µM
N=C(CC(O)c1cc2c(F)cc(F)cc2c2cc(C(F)(F)F)ccc12)N1CCC(F)(F)CC1 (stereo not drawn) | HepG2 | cell growth or viability, neutral red |  | 24 h | IC50 | 15.7 µM
NC(=O)c1cc2[nH]c(=S)n(Cc3cccnc3)c(=O)c2cc1Cl | Mycobacterium tuberculosis | microbial growth | H37RV |  | MIC90 | 7.1 µM (≈ 2.46 µg/mL)
Cc1cccc(NC(=O)c2sc3nc(-c4ccco4)cc(C(F)(F)F)c3c2N)c1C | HepG2 | cell growth or viability |  | 72 h | IC50 | > 100 µM
Clc1ccc(CCNc2cc(-c3ccccn3)nc3cc(Br)nn23)cc1 | Mycobacterium tuberculosis | microbial growth | H37RV |  | MIC | 36 µM (≈ 15.4 µg/mL)
